pIC50: −log10 of the molar value. Active and inactive are the calls of the source. The rule behind the calls is not given here.
What was measured:
Type in all cases: functional, cell-based
HCT-116 = test: Antiproliferative activity against human HCT-116 cells assessed as inhibition of cell growth after 48 hrs by MTT assay; settings: HCT-116, 48 h
How it was run: (§1)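 Cells grown in RPMI-1640 with 10% heat-inactivated FBS at 37 °C, 5% CO2, seeded at 8×10^3/well, treated 48 h with compound at 20, 200, 400, 1000 μM or DMSO vehicle. MTT (5 mg/mL solution) added for 4 h at 37 °C; absorbance read at 570 nm. IC50 from three independent experiments, mean ± SD.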

K562 = test: Antiproliferative activity against human K562 cells assessed as inhibition of cell growth after 48 hrs by MTT assay; settings: K562, 48 h; how it was run: as §1
B16-F10 = test: Antimigratory activity against mouse B16-F10 cells assessed as inhibition of cell migration at 6.25 to 25 uM measured after 24 hrs by scratch wound healing assay; settings: dose 6.25-25 µM
How it was run: (§2)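 Near-confluent monolayers (1.5×10^5 cells per well, RPMI-1640 + 10% FBS) scratched with a pipette tip, washed twice with serum-free RPMI-1640, then exposed to compound in fresh FBS-containing medium (DMSO solvent control) for 24 h. Wounds photographed by inverted microscopy; migration expressed as wound width at 24 h / wound width at 0 h (%). Triplicate.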

B16 = test: Antimigratory activity against mouse B16 cells assessed as inhibition of cell migration at 6.25 to 25 uM measured after 24 hrs by scratch wound healing assay; settings: dose 6.25-25 µM; how it was run: as §2

CCCCCCCCCCCCC/C=C/[C@@H](O)[C@@H](N)CO[C@@H]1O[C@H](CO)[C@@H](O[C@@H]2O[C@H](CO[C@]3(C(=O)O)C[C@H](O)[C@@H](NC(C)=O)[C@H]([C@H](O)[C@H](O)CO)O3)[C@H](O)[C@H](O)[C@H]2O)[C@H](O)[C@H]1O
pIC50 (HCT-116): 3.82 | pIC50 (K562): 3.83 | inhibition (B16-F10): Active | inhibition (B16): Active

CCCCCCCCCCCCC/C=C/[C@@H](O)[C@H](CO[C@@H]1O[C@H](CO)[C@@H](O[C@@H]2O[C@H](CO[C@]3(C(=O)O)C[C@H](O)[C@@H](NC(C)=O)[C@H]([C@H](O)[C@H](O)CO)O3)[C@H](O)[C@H](O)[C@H]2O)[C@H](O)[C@H]1O)NC(=O)CCCCCCCCCCCCCCCCC
pIC50 (HCT-116): 3.70 | pIC50 (K562): 3.70 | inhibition (B16-F10): Active | inhibition (B16): Active
